Assay outcomes deposited in PubChem BioAssay by several laboratories.
Most compounds without a hit are left out; they make up all but 3.9% or so of the library.
HSF1 inh = HSF1 inhibition; NIH3T3-HGL HSE-luciferase, MG132-induced, luminescence 8 h; hits give low values; activity change, negative = inhibition, % at 7.5 µM (by protocol); hit rate 0.77% among 300,000;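 active = more than half of replicate wells show activity change below -50%, luminescence cut by over half; inconclusive = some wells, but at most half, below -50%; inactive = no replicate well below -50%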;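 note: luciferase reports HSF-1 transcriptional activity via heat shock element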
HSP90 inh = inhibitors of HSP90 luciferase refolding in rabbit reticulocyte lysate | luciferase refolding luminescence, 3 h | inhibition, % at 5.6 µM | hit rate 0.91% among 290,000 | AID 1789;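 active = inhibition above the screen-wide mean plus 3 SD, computed separately per campaign, cut at about 16% in these data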;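 note: inhibitors lower the luminescence because luciferase stays unfolded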
HSF-1 act = increases HSF-1 driven luciferase reporter signal | hit rate 1.7% among 300,000 | NIH3T3-HGL HSF-1 luciferase reporter, MG132, 8 h; 100% = twice DMSO control signal | AID 504408 | activation, % at 9 µM;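 active = mean replicate activation of at least 50% with a set share of replicates each reaching 50%; inconclusive = only one of those two conditions met; inactive = mean below 50% and too few replicates reaching it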
DNA FID counter-1 = fluorescent intercalator displacement, NS3 helicase counter-screen; hit rate 0.17% among 290,000; inhibition, % at 7.9 µM; DNA fluorescent intercalator displacement, fluorescence;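 note: higher means more ethidium bromide displaced from hairpin DNA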
NS3 helicase inh = inhibitors of Hepatitis C virus NS3 helicase; AID 1800; NS3 helicase DNA unwinding, Cy5 molecular beacon fluorescence; hit rate 0.56% among 290,000; inhibition, % at 10.9 µM;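 active = inhibition above the mean of all tested compounds plus 3 SD, set per campaign, cut at about 35% in these data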
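Test system: hepatitis C virus NS3 helicase domain fragment enzyme. Also added: annealed dual-labelled DNA beacon duplex, ATP-started. Timing: 60 min unwinding reaction at 25 °C after ATP addition. Technique: Cy5 fluorescence. Measure: % inhibition of unwinding.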
core dimer inh = HCV core protein dimerization inhibition; inhibition, % at 5 µM; hit rate 0.33% among 300,000; AID 1899; TR-FRET GST/Flag-core106 dimerization, 1536-well;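 active = inhibition above the mean of all tested compounds plus 3 SD, set per screening campaign, cut at about 45% in these data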
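Assay system: GST-tagged and Flag-tagged HCV core protein residues 1-106 / Times: compound-protein-antibody incubation 4 h at 22.5 °C / Signal: time-resolved FRET, ex 340 nm, em 617 and 671 nm / Evaluation: % inhibition based on acceptor/donor emission ratio / Benchmarks: wells lacking GST-core106 and wells with excess unlabelled core106 / Repeats: singlicate, one well per compound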
NS3 helicase cf = HCV NS3 helicase inhibition, confirmation assay; NS3 helicase DNA unwinding, Cy5 molecular beacon fluorescence; shares compounds with NS3 helicase inh; hit rate 31% among 1,600; inhibition, % at 10.9 µM;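 active = inhibition above the mean of all tested compounds plus 3 SD, cutoff set per campaign, cut at about 36% in these data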
DNA FID counter-2 = counter-screen for HCV NS3 helicase inhibitors: DNA intercalator displacement | inhibition, % at 7.9 µM | hit rate 4% among 1,600 | DNA fluorescent intercalator displacement, fluorescence | shares compounds with NS3 helicase inh;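 note: higher means more displacement of ethidium bromide from the DNA hairpin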
FID counter DR = counter-screen for HCV NS3 helicase inhibitors: DNA intercalator displacement dose response; fluorescent intercalator displacement from DNA, fluorescence; shares compounds with NS3 helicase inh; IC50, µM; 120 tested, under 10 active; AID 2172; call rule not given here
Of the large screens only hits and unclear results are named; the others gave an inactive call (follow-up assays come after a bar, where shown). Cut-off read from the data, not from the text of the source, unless noted: active = inhibition above about 37%; inactive = the rest.

Cc1cc(S(=O)(=O)N2CCCCC2)c(C)s1	NS3 helicase inh 67 | NS3 helicase cf inactive | DNA FID counter-2 inactive
CCOC(=O)COc1ccc(/C=C2/C(=O)NN(c3ccc(F)cc3)C2=O)cc1OC	NS3 helicase inh 36 | NS3 helicase cf inactive | DNA FID counter-2 inactive
Cc1c(C#N)c(O)[nH]c(=O)c1N=Nc1ccc(S(N)(=O)=O)cc1	NS3 helicase inh 57 | NS3 helicase cf inactive | DNA FID counter-2 inactive
CSc1nnc2c3ccccc3c3ccccc3c2n1	none (no result: core dimer inh)
CC1CCc2sc3nc(NCc4ccco4)n4ncnc4c3c2C1 (stereo unspecified)	NS3 helicase inh 39 | NS3 helicase cf inactive | DNA FID counter-2 inactive
COc1ccc(/C=N/NC(=O)c2cccc(NC(=O)c3ccccc3Cl)c2)cc1	NS3 helicase inh 61 | NS3 helicase cf inactive | DNA FID counter-2 inactive
O=C(O)CN1C(=O)/C(=C\c2ccccc2OCc2ccc(Cl)cc2Cl)SC1=S	HSF1 inh -66, NS3 helicase inh 47 | NS3 helicase cf 66 | DNA FID counter-2 inactive
COc1ccc(SCC(=O)c2cc(C)c(OC(=S)N(C)C)c(C)c2)cc1	none
COC(=O)CN1C(=O)[C@H]2[C@@H](c3ccc(C)o3)N3C(=O)CN(CCO)C(=O)[C@@]3(Cc3ccccc3)[C@H]2C1=O	NS3 helicase inh 45 | NS3 helicase cf inactive | DNA FID counter-2 inactive
Cn1c(=O)c2c(nc(SCC(=O)N3CCc4ccccc43)n2Cc2ccc(F)cc2)n(C)c1=O	none (no result: HSF1 inh, HSF-1 act, core dimer inh)
CC1CC(=O)c2c(cc3c(-c4c(O)cc(O)c5c(O)c6c(cc45)OC(C)CC6=O)c(O)cc(O)c3c2O)O1 (stereo unspecified)	NS3 helicase inh 98 | NS3 helicase cf 123 | DNA FID counter-2 72
CNC[C@H](CC1CCCCC1)NC[C@H](Cc1ccccc1)NCCC12CC3CC(CC(C3)C1)C2	none
CCCC(NC(=O)COc1cc2c(c3oc(=O)c(C)c(C)c13)CCC(C)(C)O2)C(=O)O (stereo unspecified)	NS3 helicase inh 54.6 | NS3 helicase cf inactive | DNA FID counter-2 inactive
CN(Cc1cccs1)C(=O)/C=C/c1ccccc1[N+](=O)[O-]	NS3 helicase inh 61 | NS3 helicase cf inactive | DNA FID counter-2 inactive
Cc1n(C)c2cc(Cl)ccc2[n+]1Cc1ccccc1	none
CCc1nnc(NS(=O)(=O)c2ccc(NC(=S)NC(=O)c3ccc(OC)cc3)cc2)s1	NS3 helicase inh 37 | NS3 helicase cf 52 | DNA FID counter-2 inactive
O=C(Nc1ccccc1N1CCOCC1)c1cccnc1Cl	DNA FID counter-1 47, NS3 helicase inh 53 | NS3 helicase cf inactive | DNA FID counter-2 inactive
S=C1NCCOCCNC(=S)NCCOCCOCCOCCN1	none
CCNC(=O)NC(=O)CSc1nnc(-c2c[nH]c3ccccc23)o1	none
CN(C)CCN1C(=O)C(=O)/C(=C(/O)c2ccc(F)cc2)C1c1ccccc1 (stereo unspecified)	none
CC1(C)Cc2nc3sc(C(=O)NCCCO)c(N)c3cc2CS1	none
CCCN1C(=O)S/C(=C\c2ccc(N3CCOCC3)cc2C)C1=O	none (no result: HSF1 inh, HSF-1 act, core dimer inh)
CNCC(=O)Nc1c(C)n[nH]c1C	NS3 helicase inh 40 | NS3 helicase cf inactive | DNA FID counter-2 inactive
COc1ccc2nc(NC(=O)c3ccc([N+](=O)[O-])o3)sc2c1	HSF-1 act 132, NS3 helicase inh 64 | NS3 helicase cf inactive | DNA FID counter-2 inactive
COC(=O)c1sc(NC(=O)COc2c(C)cccc2C)nc1C	none
Cn1cccc1Cc1nnc(SCC(=O)Nc2cccc(F)c2)n1CCc1ccccc1	NS3 helicase inh 42 | NS3 helicase cf inactive | DNA FID counter-2 inactive
O=C(NCC(c1ccco1)N1CCc2ccccc2C1)c1ccc(F)cc1 (stereo unspecified)	none (no result: HSP90 inh, DNA FID counter-1, NS3 helicase inh)
NNc1nc2c(-c3ccc(F)cc3)nnn2c2ccccc12	none
NCCCNc1ccc([N+](=O)[O-])cc1C(F)(F)F	none
CN1CCN(C(c2ccc(Cl)cc2)c2cc(Cl)c3cccnc3c2O)CC1 (stereo unspecified)	HSF-1 act 79, NS3 helicase inh 46 | NS3 helicase cf inactive | DNA FID counter-2 58
CC1=NN(c2ccccc2)C(=O)C1C=Nc1ccc(N(C)C)cc1 (stereo unspecified)	NS3 helicase inh 44.1 | NS3 helicase cf inactive | DNA FID counter-2 inactive
COc1ccccc1NC(=O)c1ccc(S(=O)(=O)N(C)C)cc1	none
Cn1c(SCC(=O)N2c3ccccc3Sc3ccc(Cl)cc32)nnc1-c1ccco1	none (no result: HSF1 inh, HSF-1 act)
COc1cc(/C=N/NC(=O)c2ccc(CN3C(=O)c4cccc5cccc3c45)cc2)cc(OC)c1O	none
CCCNC(=O)c1nnsc1S(=O)(=O)c1ccc(Cl)cc1	none (no result: HSF1 inh, HSF-1 act, core dimer inh)
O=C(OC1CCCCC1=O)c1cccc(S(=O)(=O)N2CCOCC2)c1 (stereo unspecified)	none (no result: HSP90 inh, DNA FID counter-1, NS3 helicase inh)
O=C(N/N=C/c1c(O)ccc2ccccc12)c1cccnc1	NS3 helicase inh 87 | NS3 helicase cf inactive | DNA FID counter-2 inactive
CCOC(=O)c1c(N2C(=O)Nc3ccccc3N2O)sc2c1CCCCC2	NS3 helicase inh 47 | NS3 helicase cf 75 | DNA FID counter-2 inactive
O=[N+]([O-])c1cnc2ccccc2c1	none
COc1cccc(OCCOc2ccc(/C=C3\C(=N)N4N=C(S(C)(=O)=O)SC4=NC3=O)cc2OC)c1	NS3 helicase inh 47.8 (no result: core dimer inh) | NS3 helicase cf 53.3 | DNA FID counter-2 inactive
CC(Sc1nnc(-c2ccccc2F)n1C1CC1)C(=O)NC(N)=O (stereo unspecified)	none
O=C(/C=C1\C(=O)Nc2ccccc21)/C=C1\C(=O)Nc2ccccc21	NS3 helicase inh 54.5 (no result: HSF1 inh, HSF-1 act, core dimer inh) | NS3 helicase cf inactive | DNA FID counter-2 inactive
O=C(O)c1cc(N/N=C/c2ccc(OCc3ccccc3)cc2)ccc1Cl	NS3 helicase inh 42 | NS3 helicase cf 67 | DNA FID counter-2 inactive
Cc1ccc(S(=O)(=O)N(Cc2nccn2C)C(C)C)cc1	none
